Key:
[1] = Antiinflammatory activity in human SAEC assessed as inhibition of Poly(I:C) induced CIG5 expression by measuring residual activity rate at 10 uM pretreated for 24 hrs followed by Poly(I:C) addition for 4 hrs by qRT-PCR analysis; assay type: functional; settings: time 28 hrs
Procedure, shortened: (§1)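 hSAECs pretreated with compound at 10 μM final for 24 h, then poly(I:C) 10 μg/mL for 4 h. CIG5 or IL-6 mRNA measured by qRT-PCR (ΔΔCt, normalized to PPIA). Residual activity given as % of poly(I:C)-alone control, mean ± SD of three independent measurements.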

[2] = Antiinflammatory activity in human SAEC assessed as inhibition of Poly(I:C) induced IL-6 expression by measuring residual activity rate at 10 uM pretreated for 24 hrs followed by Poly(I:C) addition for 4 hrs by qRT-PCR analysis; assay type: functional; settings: time 28 hrs; procedure, shortened: as §1
[3] = Antiinflammatory activity in human SAEC assessed as inhibition of Poly(I:C) induced CIG5 expression pretreated for 24 hrs followed by Poly(I:C) addition for 4 hrs by qRT-PCR analysis; assay type: functional, cell-based
Procedure, shortened: (§2)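 Poly(I:C) 10 μg/mL then added for 4 h. CIG5 or IL-6 mRNA measured by qRT-PCR (ΔΔCt, PPIA normalized). IC50 from a four-parameter fit, mean ± SD of three independent runs.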

[4] = Antiinflammatory activity in human SAEC assessed as inhibition of Poly(I:C) induced IL-6 expression pretreated for 24 hrs followed by Poly(I:C) addition for 4 hrs by qRT-PCR analysis; assay type: functional, cell-based; procedure, shortened: as §2
[5] = target: T1, Bromodomain testis-specific protein (Homo sapiens, UniProt Q58F21); test: Binding affinity BRDT BD1 (unknown origin) incubated for 1 hr by TR-FRET assay
[6] = target: T1, Bromodomain testis-specific protein; test: Binding affinity BRDT BD2 (unknown origin) incubated for 1 hr by TR-FRET assay
[7] = target: CREB-binding protein (Homo sapiens, UniProt Q92793); test: Binding affinity CBP (unknown origin) incubated for 1 hr by TR-FRET assay
Chain of CREB-binding protein (Q92793 whole entry): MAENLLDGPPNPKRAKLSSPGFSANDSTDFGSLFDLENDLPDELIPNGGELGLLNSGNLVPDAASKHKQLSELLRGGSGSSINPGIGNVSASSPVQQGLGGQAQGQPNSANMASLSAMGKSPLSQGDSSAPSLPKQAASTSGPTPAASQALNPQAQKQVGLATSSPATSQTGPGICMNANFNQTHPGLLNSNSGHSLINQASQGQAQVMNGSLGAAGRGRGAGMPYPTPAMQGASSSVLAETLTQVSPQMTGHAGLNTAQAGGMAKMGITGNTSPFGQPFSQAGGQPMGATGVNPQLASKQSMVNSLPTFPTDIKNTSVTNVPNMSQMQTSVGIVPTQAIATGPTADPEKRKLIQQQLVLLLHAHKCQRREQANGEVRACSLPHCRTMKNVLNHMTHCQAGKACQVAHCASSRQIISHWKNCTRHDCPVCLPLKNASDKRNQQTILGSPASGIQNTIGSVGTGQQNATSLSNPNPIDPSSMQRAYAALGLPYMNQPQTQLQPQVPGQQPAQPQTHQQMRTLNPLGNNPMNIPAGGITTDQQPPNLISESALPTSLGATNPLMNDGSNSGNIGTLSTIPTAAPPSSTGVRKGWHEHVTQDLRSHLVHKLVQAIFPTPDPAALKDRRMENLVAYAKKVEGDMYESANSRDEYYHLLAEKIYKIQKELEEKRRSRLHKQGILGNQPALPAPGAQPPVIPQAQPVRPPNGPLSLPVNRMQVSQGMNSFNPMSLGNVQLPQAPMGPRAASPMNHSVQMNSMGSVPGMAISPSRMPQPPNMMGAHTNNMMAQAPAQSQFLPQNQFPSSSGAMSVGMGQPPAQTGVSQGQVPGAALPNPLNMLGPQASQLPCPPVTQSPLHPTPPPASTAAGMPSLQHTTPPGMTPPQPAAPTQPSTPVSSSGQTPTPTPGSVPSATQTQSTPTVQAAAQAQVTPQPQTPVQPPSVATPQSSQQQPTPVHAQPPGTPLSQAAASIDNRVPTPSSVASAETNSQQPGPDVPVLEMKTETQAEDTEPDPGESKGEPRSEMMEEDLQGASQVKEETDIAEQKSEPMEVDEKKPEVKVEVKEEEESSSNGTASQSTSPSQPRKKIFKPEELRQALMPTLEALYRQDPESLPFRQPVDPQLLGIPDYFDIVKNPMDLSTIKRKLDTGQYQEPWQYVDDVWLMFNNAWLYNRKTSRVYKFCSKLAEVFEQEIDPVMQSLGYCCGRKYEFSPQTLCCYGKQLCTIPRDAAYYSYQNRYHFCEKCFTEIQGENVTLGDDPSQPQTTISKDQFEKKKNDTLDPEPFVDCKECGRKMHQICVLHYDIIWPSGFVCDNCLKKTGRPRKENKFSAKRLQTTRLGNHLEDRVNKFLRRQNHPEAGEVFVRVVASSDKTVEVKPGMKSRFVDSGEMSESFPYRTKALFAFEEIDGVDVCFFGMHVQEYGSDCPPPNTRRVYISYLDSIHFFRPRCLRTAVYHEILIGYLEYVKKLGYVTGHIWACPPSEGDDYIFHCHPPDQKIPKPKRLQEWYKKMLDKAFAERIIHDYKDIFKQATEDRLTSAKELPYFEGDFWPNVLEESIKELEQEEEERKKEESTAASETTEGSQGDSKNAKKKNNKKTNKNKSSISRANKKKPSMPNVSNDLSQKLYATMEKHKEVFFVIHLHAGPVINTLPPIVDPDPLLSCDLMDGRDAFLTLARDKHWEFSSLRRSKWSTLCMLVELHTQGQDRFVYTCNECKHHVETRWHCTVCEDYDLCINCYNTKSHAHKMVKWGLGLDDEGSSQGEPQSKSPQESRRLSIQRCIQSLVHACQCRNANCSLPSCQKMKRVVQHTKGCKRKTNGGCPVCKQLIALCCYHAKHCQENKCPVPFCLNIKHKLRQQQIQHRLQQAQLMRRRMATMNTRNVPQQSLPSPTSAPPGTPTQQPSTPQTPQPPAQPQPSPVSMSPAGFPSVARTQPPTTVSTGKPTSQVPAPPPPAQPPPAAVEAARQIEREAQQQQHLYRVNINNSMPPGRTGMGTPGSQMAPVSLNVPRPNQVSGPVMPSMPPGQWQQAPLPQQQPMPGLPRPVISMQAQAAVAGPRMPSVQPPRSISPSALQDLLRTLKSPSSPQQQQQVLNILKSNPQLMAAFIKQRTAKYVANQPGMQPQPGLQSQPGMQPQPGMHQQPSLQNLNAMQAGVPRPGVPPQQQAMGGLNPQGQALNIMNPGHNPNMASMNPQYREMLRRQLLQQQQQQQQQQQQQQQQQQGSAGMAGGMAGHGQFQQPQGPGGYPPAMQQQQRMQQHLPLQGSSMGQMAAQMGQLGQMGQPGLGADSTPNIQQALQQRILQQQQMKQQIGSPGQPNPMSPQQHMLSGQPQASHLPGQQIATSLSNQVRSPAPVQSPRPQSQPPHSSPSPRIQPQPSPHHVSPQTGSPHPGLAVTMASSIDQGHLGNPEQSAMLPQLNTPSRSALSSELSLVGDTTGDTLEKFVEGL

Row | SMILES | Activity [1] | Activity [2] | other results
1 | COC(=O)[C@@H]1CCCN1S(=O)(=O)c1ccc(NC(=O)Nc2ccc(C(F)(F)F)cc2)cc1OC | 59.5% | 22.5% | –
2 | CCOC(=O)[C@H]1CCCN1S(=O)(=O)c1ccc(NC(=O)Nc2ccc(C(F)(F)F)cc2)cc1 | 4.74% | 0.57% | –
3 | COC(=O)[C@@H]1CCCN1S(=O)(=O)c1ccc(NC(=O)Nc2ccc(C(F)(F)F)cc2)c(F)c1 | 137% | 51.9% | –
4 | O=C(Nc1ccc(C(F)(F)F)cc1)Nc1ccc(S(=O)(=O)N2CCC[C@H]2C(=O)O)cc1 | 214% | 25.3% | –
5 | O=C(Nc1ccc(C(F)(F)F)cc1)Nc1ccc(S(=O)(=O)N2CCC(N3CCCC3)CC2)cc1 | 10% | 0.31% | –
6 | COC(=O)[C@@H]1CCCN1S(=O)(=O)c1ccc(NC(=O)Nc2cccc(C(F)(F)F)c2)cc1 | 4% | 66.7% | –
7 | COC(=O)[C@@H]1CCCN1S(=O)(=O)c1ccc(NC(=O)c2ccc(C(F)(F)F)cc2)cc1 | 105% | 71% | –
8 | COC(=O)[C@@H]1CCCN1S(=O)(=O)c1ccc(NC(=O)Nc2ccc(C(F)(F)F)c(Cl)c2)cc1 | 74.7% | 37.9% | –
9 | NC(=O)[C@@H]1CCCN1S(=O)(=O)c1ccc(NC(=O)Nc2ccc(C(F)(F)F)cc2)cc1 | 22.6% | 12.7% | –
10 | COC(=O)[C@@H]1CCCN1S(=O)(=O)c1ccc(N/N=C(\C#N)C(=O)c2ccc(OC(F)(F)F)cc2)cc1 | 1.02% | 17.5% | –
11 | Cc1ccc(S(=O)(=O)OC[C@@H]2CCCN2S(=O)(=O)c2ccc(NC(=O)Nc3ccc(C(F)(F)F)cc3)cc2)cc1 | 0.63% | 6.98% | IC50 [3]: 10.8 µM; IC50 [4]: 4.31 µM
12 | O=C(Nc1ccc(C(F)(F)F)cc1)Nc1ccc(S(=O)(=O)N2CCC[C@H]2C(=O)Nc2ccccn2)cc1 | 1.12% | 32.8% | –
13 | COC(=O)[C@@H]1CCCN1S(=O)(=O)c1ccc(NC(=O)Nc2ccc(OC)cc2)cc1 | 73.3% | 418% | –
14 | COc1cc(OC)c2c(=O)[nH]c(-c3cc(C)c(OCCO)c(C)c3)nc2c1 [APABETALONE] | – | – | IC50 [5]: 5.03 µM; IC50 [6]: 0.696 µM; IC50 [7]: > 10 µM
15 | COC(=O)[C@@H]1CCCN1S(=O)(=O)c1ccc(NC(=O)Nc2ccc(C(F)(F)F)cc2)cc1 | 2.19% | 3.42% | IC50 [3]: 1.35 µM; IC50 [4]: 1.83 µM
16 | CN1CCN(C(=O)[C@@H]2CCCN2S(=O)(=O)c2ccc(NC(=O)Nc3ccc(C(F)(F)F)cc3)cc2)CC1 | 5.47% | 6.63% | –
17 | COC(=O)[C@@H]1CCCN1S(=O)(=O)c1ccc(NC(=O)Nc2ccc(F)cc2)cc1 | 28.8% | 149% | –
18 | CC(=O)N1CCN(S(=O)(=O)c2ccc(NC(=O)Nc3ccc(C(F)(F)F)cc3)cc2)CC1 | 20% | 15.2% | –
19 | COC(=O)[C@@H]1CCCN1S(=O)(=O)c1ccc(NC(=O)NCc2ccc(C(F)(F)F)cc2)cc1 | 150% | 40.4% | –

Reference: ChEMBL document CHEMBL5042517, “Discovery, X-ray Crystallography, and Anti-inflammatory Activity of Bromodomain-containing Protein 4 (BRD4) BD1 Inhibitors Targeting a Distinct New Binding Site” (J Med Chem, 2022)
